Measured values reported in ChEMBL document CHEMBL3864176, “New Series of BPL Inhibitors To Probe the Ribose-Binding Pocket of Staphylococcus aureus Biotin Protein Ligase” (ACS Med Chem Lett, 2016).
Activity calls are given as the source filed them. The rule behind the calls is not given here.

Tests used:
[1] = Inhibition of Staphylococcus aureus biotin protein ligase assessed as reduction in 3H-biotin incorporation into Staphylococcus aureus pyruvate carboxylase biotin domain after 10 mins by liquid scintillation counting analysis
Method in brief: (§1)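 Recombinant S. aureus BPL; enzymatic incorporation of radiolabeled biotin onto an acceptor protein measured across varying inhibitor concentrations to give IC50. Ki calculated from IC50 assuming competitive inhibition versus biotin, using the known KM for biotin.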

Biotin--protein ligase = target: T1, Biotin--protein ligase (Homo sapiens, UniProt P50747); experiment: Inhibition of human biotin protein ligase assessed as reduction in 3H-biotin incorporation into pyruvate carboxylase biotin domain after 10 mins by liquid scintillation counting analysis
T1 sequence (P50747 whole entry): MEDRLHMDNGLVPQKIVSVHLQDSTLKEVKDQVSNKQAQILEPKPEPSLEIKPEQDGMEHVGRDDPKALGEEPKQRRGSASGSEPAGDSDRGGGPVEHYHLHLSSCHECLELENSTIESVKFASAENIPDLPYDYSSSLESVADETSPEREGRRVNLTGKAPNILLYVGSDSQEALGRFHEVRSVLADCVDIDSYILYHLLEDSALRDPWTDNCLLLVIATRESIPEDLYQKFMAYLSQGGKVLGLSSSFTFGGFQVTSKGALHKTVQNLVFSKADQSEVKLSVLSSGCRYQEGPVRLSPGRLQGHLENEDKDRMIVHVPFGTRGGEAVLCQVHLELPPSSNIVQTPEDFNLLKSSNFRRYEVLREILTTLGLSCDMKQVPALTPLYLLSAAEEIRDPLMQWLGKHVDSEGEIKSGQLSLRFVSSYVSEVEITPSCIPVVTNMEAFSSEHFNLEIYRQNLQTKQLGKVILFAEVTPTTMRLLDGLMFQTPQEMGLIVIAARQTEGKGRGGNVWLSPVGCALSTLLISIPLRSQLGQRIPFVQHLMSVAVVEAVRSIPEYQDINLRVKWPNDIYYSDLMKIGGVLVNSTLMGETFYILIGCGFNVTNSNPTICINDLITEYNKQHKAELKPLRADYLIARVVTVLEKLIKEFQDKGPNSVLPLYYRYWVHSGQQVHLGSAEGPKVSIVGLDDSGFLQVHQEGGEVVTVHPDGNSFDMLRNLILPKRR
Method in brief: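 Recombinant human BPL; radiolabeled biotin transfer onto an acceptor protein measured with 100 μM compound included in the assay medium.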

Staphylococcus aureus [2] = experiment: Growth inhibition of Staphylococcus aureus ATCC 49775 after 16 to 20 hrs by microbroth dilution method relative to control; assay type: functional; set-up: concentration or dose not given beside the values
Method in brief: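 S. aureus ATCC 49775 cultured with compound; growth read spectrophotometrically at 600 nm 20 h post-treatment. Activity called where culture optical density fell by >40% relative to nontreated controls.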

[3] = Cytotoxicity against human HepG2 cells assessed as decrease in cell viability at 40 ug/ml after 24 to 48 hrs by WST-1 assay; assay type: toxicity, cell-based
Method in brief: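 Cultured HepG2 cells (ATCC HB-8065) exposed to compound at a single concentration of 40 μg/mL to assess cytotoxicity.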

Staphylococcus aureus [4] = experiment: Growth inhibition of Staphylococcus aureus RN4220 harboring pCN51 at 16 ug/ml measured every 30 mins for 16 hrs; assay type: functional
Method in brief: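 Cultures grown in medium with 16 μg/mL compound for 16 h; optical density read every 30 min and compared with nontreated controls. Part of a target-overexpression test of the BPL mechanism.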

[5] = Inhibition of Staphylococcus aureus C-terminal His6-tagged biotin protein ligase assessed as reduction in 3H-biotin incorporation into biotin domain of substrate; method in brief: as §1
[6] = Selectivity ratio of Ki for Staphylococcus aureus C-terminal His6-tagged biotin protein ligase to Ki for human C-terminal His6-tagged biotin protein ligase
Method in brief: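 Recombinant S. aureus and human BPLs; enzymatic incorporation of radiolabeled biotin onto an acceptor protein measured across varying compound concentrations. IC50 converted to Ki assuming competition with biotin, using the known biotin KM. Human enzyme tested with 100 μM compound in the assay.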

SMILES: O=C1N[C@H]2[C@H](CS[C@H]2CCCCCc2cn(Cc3cccc(Cl)c3)nn2)N1
- Ki [1]: 0.39 µM
- Ki (Biotin--protein ligase): > 16 µM
- growth inhibition (GI) (Staphylococcus aureus [2]): >40%
- Activity [3]: > 40 µg/mL

SMILES: O=C1N[C@H]2[C@H](CS[C@H]2CCCCCc2cn(Cc3ccc(C(=O)O)cc3)nn2)N1
- Ki [1]: 0.67 µM
- Ki (Biotin--protein ligase): > 16 µM

SMILES: Nc1ccccc1Cn1cc(CCCCC[C@@H]2SC[C@@H]3NC(=O)N[C@@H]32)nn1
- Ki [1]: 1.48 µM
- Ki (Biotin--protein ligase): > 16 µM
- growth inhibition (GI) (Staphylococcus aureus [2]): >40%
- growth inhibition (GI) (Staphylococcus aureus [4]): Active

SMILES: O=C1N[C@H]2[C@H](CS[C@H]2CCCCCc2cn(Cc3ccc(O)cc3)nn2)N1
- Ki [1]: 1.59 µM
- Ki (Biotin--protein ligase): > 16 µM

SMILES: O=C1N[C@H]2[C@H](CS[C@H]2CCCCCc2cn(Cc3cccc(F)c3)nn2)N1
- Ki [1]: 0.28 µM
- Ki (Biotin--protein ligase): > 16 µM
- growth inhibition (GI) (Staphylococcus aureus [2]): >40%
- Activity [3]: > 40 µg/mL
- growth inhibition (GI) (Staphylococcus aureus [4]): Active

SMILES: O=C1N[C@H]2[C@H](CS[C@H]2CCCCCc2cn(Cc3ccc(F)c(F)c3)nn2)N1
- Ki [1]: > 10 µM
- Ki (Biotin--protein ligase): > 16 µM

SMILES: Nc1cccc(Cn2cc(CCCCC[C@@H]3SC[C@@H]4NC(=O)N[C@@H]43)nn2)c1
- Ki [1]: > 10 µM
- Ki (Biotin--protein ligase): > 16 µM

SMILES: O=C1N[C@H]2[C@H](CS[C@H]2CCCCCc2cn(Cc3ccccc3F)nn2)N1
- Ki [1]: > 10 µM
- Ki (Biotin--protein ligase): > 16 µM

SMILES: O=C1N[C@H]2[C@H](CS[C@H]2CCCCCc2cn(Cc3cccc(C(F)(F)F)c3)nn2)N1
- Ki [1]: > 10 µM
- Ki (Biotin--protein ligase): > 16 µM

SMILES: O=C1N[C@H]2[C@H](CS[C@H]2CCCCCc2cn(Cc3ccc(Cl)cc3)nn2)N1
- Ki [1]: 1.1 µM
- Ki (Biotin--protein ligase): > 16 µM
- growth inhibition (GI) (Staphylococcus aureus [2]): >40%
- Activity [3]: > 40 µg/mL

SMILES: Nc1ccc(Cn2cc(CCCCC[C@@H]3SC[C@@H]4NC(=O)N[C@@H]43)nn2)cc1
- Ki [1]: > 10 µM
- Ki (Biotin--protein ligase): > 16 µM

SMILES: O=C1N[C@H]2[C@H](CS[C@H]2CCCCCc2cn(Cc3ccc(F)cc3)nn2)N1
- Ki [1]: 0.6 µM
- Ki (Biotin--protein ligase): > 16 µM
- growth inhibition (GI) (Staphylococcus aureus [2]): >40%
- Activity [3]: > 40 µg/mL

SMILES: Cc1ccc(Cn2cc(CCCCC[C@@H]3SC[C@@H]4NC(=O)N[C@@H]43)nn2)cc1
- Ki [1]: > 10 µM
- Ki (Biotin--protein ligase): > 16 µM

SMILES: Cc1ccc2oc(=O)n(CCCCn3cc(CCCCC[C@@H]4SC[C@@H]5NC(=O)N[C@@H]54)nn3)c2c1
- Ki [5]: 0.09 µM
- Ratio Ki [6]: > 1000

SMILES: CC(C)(C)c1ccc(Cn2cc(CCCCC[C@@H]3SC[C@@H]4NC(=O)N[C@@H]43)nn2)cc1
- Ki [1]: 1.1 µM
- Ki (Biotin--protein ligase): > 16 µM
- growth inhibition (GI) (Staphylococcus aureus [2]): >40%

SMILES: O=C1N[C@H]2[C@H](CS[C@H]2CCCCCc2cn(Cc3ccccc3Br)nn2)N1
- Ki [1]: 0.96 µM
- Ki (Biotin--protein ligase): > 16 µM
- growth inhibition (GI) (Staphylococcus aureus [2]): >40%

SMILES: O=C1N[C@H]2[C@H](CS[C@H]2CCCCCc2cn(Cc3cccc(O)c3)nn2)N1
- Ki [1]: > 10 µM
- Ki (Biotin--protein ligase): > 16 µM

SMILES: O=C1N[C@H]2[C@H](CS[C@H]2CCCCCc2cn(Cc3ccc(I)cc3)nn2)N1
- Ki [1]: 0.56 µM
- Ki (Biotin--protein ligase): > 16 µM
- growth inhibition (GI) (Staphylococcus aureus [2]): >40%

SMILES: COc1ccccc1Cn1cc(CCCCC[C@@H]2SC[C@@H]3NC(=O)N[C@@H]32)nn1
- Ki [1]: 0.53 µM
- Ki (Biotin--protein ligase): > 16 µM

SMILES: O=C1N[C@H]2[C@H](CS[C@H]2CCCCCc2cn(Cc3cccc(I)c3)nn2)N1
- Ki [1]: > 10 µM
- Ki (Biotin--protein ligase): > 16 µM

SMILES: COc1cccc(Cn2cc(CCCCC[C@@H]3SC[C@@H]4NC(=O)N[C@@H]43)nn2)c1
- Ki [1]: 1.1 µM
- Ki (Biotin--protein ligase): > 16 µM

SMILES: Cc1cccc(Cn2cc(CCCCC[C@@H]3SC[C@@H]4NC(=O)N[C@@H]43)nn2)c1
- Ki [1]: 0.71 µM
- Ki (Biotin--protein ligase): > 16 µM
- growth inhibition (GI) (Staphylococcus aureus [2]): >40%

SMILES: O=C1N[C@H]2[C@H](CS[C@H]2CCCCCc2cn(Cc3ccccc3O)nn2)N1
- Ki [1]: > 10 µM
- Ki (Biotin--protein ligase): > 16 µM

SMILES: O=C1N[C@H]2[C@H](CS[C@H]2CCCCCc2cn(Cc3ccccc3Cl)nn2)N1
- Ki [1]: > 10 µM
- Ki (Biotin--protein ligase): > 16 µM

SMILES: COc1ccc(Cn2cc(CCCCC[C@@H]3SC[C@@H]4NC(=O)N[C@@H]43)nn2)cc1
- Ki [1]: > 10 µM
- Ki (Biotin--protein ligase): > 16 µM

SMILES: O=C1N[C@H]2[C@H](CS[C@H]2CCCCCc2cn(Cc3ccc(C(F)(F)F)cc3)nn2)N1
- Ki [1]: > 10 µM
- Ki (Biotin--protein ligase): > 16 µM
